From ChEMBL document CHEMBL2331516, “Synthesis and structure-activity relationships of 5,6,7-substituted pyrazolopyrimidines: discovery of a novel TSPO PET ligand for cancer imaging” (J Med Chem, 2013)

Tests used:
[1] = Lipophilicity, log P of the compound at pH 7.5 by reversed phase HPLC analysis; format: physicochemical; conditions: buffer
Outline: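 Retention times were set relative to catechol and calibrated against standards of known log P using a polynomial log P vs log RRT curve. Injections were done in triplicate and averaged.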

Translocator protein = Translocator protein (Rattus norvegicus, UniProt P16257); assay: Displacement of [3H]-PK 11195 from TSPO in rat C6 cell lysates after 2 hrs by scintillation counting analysis; format: cell-free
Outline: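 Rat C6 glioma cells washed in PBS and freeze-thawed three times in HEPES/mannitol/sucrose lysis buffer with protease inhibitors and MgCl2, pH 7.4 (lysate 0.5 mg/mL). Reaction stopped by filtration onto PEI-presoaked filters, then scintillation counting.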

[2] = Drug metabolism in Wistar rat plasma at 130 to 200 MBq, iv after 12 mins by radio-HPLC analysis; format: ADME, organism-based; conditions: read-out: Drug metabolism
[3] = Displacement of [3H]-flunitrazepam from CBR in Wistar rat cerebral cortex membranes after 2 hrs by scintillation counting analysis; format: cell membranes, Membrane
Outline: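 Male Wistar rat cerebral cortex homogenized in ice-cold PBS pH 7.4 (5.0 mg/mL protein). Incubated with 0.6 nM [3H]flunitrazepam (final) and ligand at 10⁻⁵ to 10⁻⁷ M for 2 h at 25 °C. Reaction stopped by filtration onto PEI-presoaked filters, then scintillation counting of bound activity.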

Rattus norvegicus [4] = species: Rattus norvegicus; assay: Biodistribution in Wistar rat skull at 1.0 to 1.5 mCi after 60 mins by NaI well counting analysis; format: ADME, organism-based; conditions: in vivo, 1 h
Outline: (§1)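 Radiotracer given to rats; 14 tissues plus urine taken 60 min after a 1.0–1.5 mCi injection. Each sample weighed and its radioactivity counted in a NaI well counter. %ID/g derived from weight and radioactivity.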

Liver [5] = assay: Biodistribution in Wistar rat liver at 1.0 to 1.5 mCi after 60 mins by NaI well counting analysis; format: ADME, organism-based; conditions: in vivo, 1 h; outline: as §1
Rattus norvegicus [6] = species: Rattus norvegicus; assay: Stability in C6 cells bearing Wistar rat plasma at 1.5 mCi after 90 mins by radio-HPLC analysis; format: ADME, organism-based; conditions: c6, 1.5 h
Outline: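 Arterial blood (200 μL) drawn at 2, 12, 30, 60 and 90 min after 1.5 mCi radiotracer. Plasma extracted with acetonitrile/water 7/1 and centrifuged. Supernatant run on reversed-phase radio-HPLC with 0.1 M ammonium acetate pH 10/acetonitrile (30/70).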

Heart [7] = assay: Biodistribution in Wistar rat heart at 1.0 to 1.5 mCi after 60 mins by NaI well counting analysis; format: ADME, organism-based; conditions: in vivo, 1 h; outline: as §1
[8] = Drug uptake in iv dosed C6 cells bearing Wistar rat tongue after 90 mins by PET imaging analysis; format: ADME, organism-based; conditions: in vivo, 1.5 h
Outline: (§2)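 Male Wistar rats stereotactically inoculated in the right hemisphere with 1.0×10^5 C6 glioma cells two weeks before imaging, with venous and arterial catheters placed. Tumors confirmed by 4.7-T MRI. PET/CT followed within 24 h, with tracer given via jugular catheter during the scan.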

Lung [9] = assay: Drug uptake in Wistar rat lung at 1.0 to 1.5 mCi after 90 mins by NaI well counting analysis in presence of 2-(5,7-diethyl-2-(4-(2-fluoroethoxy)phenyl)pyrazolo[1,5-a]-pyrimidin-3-yl)-N,N-diethylacetamide; format: ADME, tissue-based; conditions: in vivo, 1.5 h
Outline: (§3)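 Rats received 1.0–1.5 mCi radiotracer. Unlabelled analog (10 mg/kg) was injected 30 min after tracer as a displacement challenge. Tissues taken and counted in a NaI well counter. %ID/g derived from sample weight and radioactivity.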

Liver [10] = assay: Drug uptake in Wistar rat liver at 1.0 to 1.5 mCi after 90 mins by NaI well counting analysis in presence of 2-(5,7-diethyl-2-(4-(2-fluoroethoxy)phenyl)pyrazolo[1,5-a]-pyrimidin-3-yl)-N,N-diethylacetamide; format: ADME, tissue-based; conditions: in vivo, 1.5 h; outline: as §3
Spleen [11] = assay: Biodistribution in Wistar rat spleen at 1.0 to 1.5 mCi after 60 mins by NaI well counting analysis; format: ADME, organism-based; conditions: in vivo, 1 h; outline: as §1
Lung [12] = assay: Biodistribution in Wistar rat lung at 1.0 to 1.5 mCi after 60 mins by NaI well counting analysis; format: ADME, organism-based; conditions: in vivo, 1 h; outline: as §1
[13] = Drug excretion in Wistar rat urine at 1.0 to 1.5 mCi after 90 mins by NaI well counting analysis in presence of 2-(5,7-diethyl-2-(4-(2-fluoroethoxy)phenyl)pyrazolo[1,5-a]-pyrimidin-3-yl)-N,N-diethylacetamide; format: ADME, tissue-based; conditions: in vivo, 1.5 h; outline: as §3
[14] = Drug uptake in iv dosed C6 cells bearing Wistar rat olfactory epithelium after 90 mins by PET imaging analysis; format: ADME, organism-based; conditions: in vivo, 1.5 h; outline: as §2
[15] = Drug uptake in iv dosed C6 cells bearing Wistar rat tumor after 90 mins by PET imaging analysis; format: ADME, organism-based, Neoplasm; conditions: in vivo, 1.5 h; outline: as §2
Heart [16] = assay: Drug uptake in Wistar rat heart at 1.0 to 1.5 mCi after 90 mins by NaI well counting analysis in presence of 2-(5,7-diethyl-2-(4-(2-fluoroethoxy)phenyl)pyrazolo[1,5-a]-pyrimidin-3-yl)-N,N-diethylacetamide; format: ADME, tissue-based; conditions: in vivo, 1.5 h; outline: as §3
Testes = assay: Biodistribution in Wistar rat testes at 1.0 to 1.5 mCi after 60 mins by NaI well counting analysis; format: ADME, organism-based, Testis; conditions: in vivo, 1 h; outline: as §1
Muscle tissue = assay: Drug uptake in Wistar rat muscle at 1.0 to 1.5 mCi after 90 mins by NaI well counting analysis in presence of 2-(5,7-diethyl-2-(4-(2-fluoroethoxy)phenyl)pyrazolo[1,5-a]-pyrimidin-3-yl)-N,N-diethylacetamide; format: ADME, tissue-based; conditions: in vivo, 1.5 h; outline: as §3
Kidney [17] = assay: Biodistribution in Wistar rat kidney at 1.0 to 1.5 mCi after 60 mins by NaI well counting analysis; format: ADME, organism-based; conditions: in vivo, 1 h; outline: as §1
Rattus norvegicus [18] = species: Rattus norvegicus; assay: Biodistribution in Wistar rat stomach at 1.0 to 1.5 mCi after 60 mins by NaI well counting analysis; format: ADME, organism-based; conditions: in vivo, 1 h; outline: as §1
Colon = assay: Biodistribution in Wistar rat colon at 1.0 to 1.5 mCi after 60 mins by NaI well counting analysis; format: ADME, organism-based; conditions: in vivo, 1 h; outline: as §1
Brain [19] = assay: Drug uptake in iv dosed C6 cells bearing Wistar rat brain after 90 mins by PET imaging analysis; format: ADME, organism-based; conditions: in vivo, 1.5 h; outline: as §2
Kidney [20] = assay: Drug uptake in Wistar rat kidney at 1.0 to 1.5 mCi after 90 mins by NaI well counting analysis in presence of 2-(5,7-diethyl-2-(4-(2-fluoroethoxy)phenyl)pyrazolo[1,5-a]-pyrimidin-3-yl)-N,N-diethylacetamide; format: ADME, tissue-based; conditions: in vivo, 1.5 h; outline: as §3
Harderian gland = assay: Drug uptake in iv dosed C6 cells bearing Wistar rat harderian glands after 90 mins by PET imaging analysis; format: ADME, organism-based; conditions: in vivo, 1.5 h; outline: as §2
Brain [21] = assay: Biodistribution in Wistar rat brain at 1.0 to 1.5 mCi after 60 mins by NaI well counting analysis; format: ADME, organism-based; conditions: in vivo, 1 h; outline: as §1
Rattus norvegicus [22] = species: Rattus norvegicus; assay: Biodistribution in Wistar rat small bowel at 1.0 to 1.5 mCi after 60 mins by NaI well counting analysis; format: ADME, organism-based, Small intestine; conditions: in vivo, 1 h; outline: as §1
Rattus norvegicus [23] = species: Rattus norvegicus; assay: Biodistribution in Wistar rat whole blood at 1.0 to 1.5 mCi after 60 mins by NaI well counting analysis; format: ADME, organism-based; conditions: in vivo, 1 h; outline: as §1
[24] = Ratio of total distribution volume in C6 cells bearing Wistar rat tumor to total distribution volume in C6 cells bearing Wistar rat brain; format: ADME, cell-based
Rattus norvegicus [25] = species: Rattus norvegicus; assay: Biodistribution in Wistar rat skeletal muscle at 1.0 to 1.5 mCi after 60 mins by NaI well counting analysis; format: ADME, organism-based, Muscle tissue; conditions: in vivo, 1 h; outline: as §1
Spleen [26] = assay: Drug uptake in Wistar rat spleen at 1.0 to 1.5 mCi after 90 mins by NaI well counting analysis in presence of 2-(5,7-diethyl-2-(4-(2-fluoroethoxy)phenyl)pyrazolo[1,5-a]-pyrimidin-3-yl)-N,N-diethylacetamide; format: ADME, tissue-based; conditions: in vivo, 1.5 h; outline: as §3

Translocator protein, sequence (P16257 whole entry, looked up): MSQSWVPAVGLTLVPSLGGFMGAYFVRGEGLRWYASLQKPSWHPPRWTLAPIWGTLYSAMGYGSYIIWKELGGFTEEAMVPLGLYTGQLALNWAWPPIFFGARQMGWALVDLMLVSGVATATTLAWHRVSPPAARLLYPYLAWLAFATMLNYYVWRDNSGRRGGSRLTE

CCc1c(C)nc2c(CC(=O)N(CC)CC)c(-c3ccc(OCCF)cc3)nn2c1C
logP [1]: 2.53 | Ki (Translocator protein): 277 nM

CCN(CC)C(=O)Cc1c(-c2ccc(OCC[18F])cc2)nn2c(C)cc(C)nc12 [DPA-714 F-18]
metabolised at 0.2 h [2]: 30%

CCc1c(C)nc2c(CC(=O)N(CC)CC)c(-c3ccc(OC)cc3)nn2c1C
logP [1]: 2.78 | Ki (Translocator protein): 157 nM

CCN(CC)C(=O)Cc1c(-c2ccc(OC)cc2)nn2c(C)c(Cl)c(C)nc12
logP [1]: 2.99 | Ki (Translocator protein): 55.4 nM

CCN(CC)C(=O)Cc1c(-c2ccc(OC)cc2)nn2c(C)c(C)c(C)nc12
logP [1]: 2.45 | Ki (Translocator protein): 93.7 nM

CCc1cc(CC)n2nc(-c3ccc(OC)cc3)c(CC(=O)N(CC)CC)c2n1
logP [1]: 2.84 | Ki (Translocator protein): 0.18 nM

CCc1cc(CC)n2nc(-c3ccc(OCCF)cc3)c(CC(=O)N(CC)CC)c2n1
Ki [3]: > 10000 nM | logP [1]: 2.5 | Ki (Translocator protein): 0.27 nM

CCN(CC)C(=O)Cc1c(-c2ccc(OCCF)cc2)nn2c(C(C)C)cc(C(C)C)nc12
logP [1]: 2.73 | Ki (Translocator protein): > 500 nM

CCN(CC)C(=O)Cc1c(-c2ccc(OCCF)cc2)nn2c(C)c(C)c(C)nc12
logP [1]: 2.47 | Ki (Translocator protein): 83 nM

CCc1cc(CC)n2nc(-c3ccc(OCC[18F])cc3)c(CC(=O)N(CC)CC)c2n1
Drug uptake (Rattus norvegicus [4]): Active | Drug uptake (Liver [5]): Active | Stability (Rattus norvegicus [6]): Stable | Drug uptake (Heart [7]): Active | Drug uptake [8]: Active | Drug uptake (Lung [9]): Not Active | Drug uptake (Liver [10]): Active | Drug uptake (Spleen [11]): Active | Drug uptake (Lung [12]): Active | Drug excretion [13]: Active | Drug uptake [14]: Active | Drug uptake [15]: Active | Drug uptake (Heart [16]): Not Active | Drug uptake (Testes): Active | Drug uptake (Muscle tissue): Active | Drug uptake (Kidney [17]): Active | Drug uptake (Rattus norvegicus [18]): Active | Drug uptake (Colon): Active | Drug uptake (Brain [19]): Active | Drug uptake (Kidney [20]): Not Active | Drug uptake (Harderian gland): Active | Drug uptake (Brain [21]): Active | Drug uptake (Rattus norvegicus [22]): Active | Ct (Rattus norvegicus [23]): Not Active | Ratio [24]: 6 | Drug uptake (Rattus norvegicus [25]): Active | Drug uptake (Spleen [26]): Not Active

CCN(CC)C(=O)Cc1c(-c2ccc(OC)cc2)nn2c(C)cc(C)nc12
logP [1]: 2.4

CCN(CC)C(=O)Cc1c(-c2ccc(OCCF)cc2)nn2c(C)c(Cl)c(C)nc12
logP [1]: 2.55 | Ki (Translocator protein): 67.9 nM

CCN(CC)C(=O)Cc1c(-c2ccc(OC)cc2)nn2c(C(C)C)cc(C(C)C)nc12
logP [1]: 2.98 | Ki (Translocator protein): > 500 nM

CCN(CC)C(=O)Cc1c(-c2ccc(OC)cc2)nn2c(C)c(CC(C)=O)c(C)nc12
logP [1]: 2.57 | Ki (Translocator protein): 201 nM

CCN(CC)C(=O)Cc1c(-c2ccc(OCCF)cc2)nn2c(C)c(CC(C)=O)c(C)nc12
logP [1]: 2.07 | Ki (Translocator protein): 252 nM

CCN(CC)C(=O)Cc1c(-c2ccc(OCCF)cc2)nn2c(C)cc(C)nc12 [DPA-714]
logP [1]: 2.12
